This is one part of a sample in which hits are shown more often than they occur.
ALR H2O2 inh – inhibitors of human ALR sulfhydryl oxidase, primary screen, biochemical, H2O2 detection, HRP-luminol luminescence, single point. 290,000 compounds, 3.8% hits. FAD-linked sulfhydryl oxidase ALR (Homo sapiens), P55789. inhibition, % (test concentration not listed). purified ALR, DTT oxidation;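 active = mean replicate inhibition above about 79%, with every replicate also reaching it, limit read from the data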
Target sequence (P55789 whole entry, looked up): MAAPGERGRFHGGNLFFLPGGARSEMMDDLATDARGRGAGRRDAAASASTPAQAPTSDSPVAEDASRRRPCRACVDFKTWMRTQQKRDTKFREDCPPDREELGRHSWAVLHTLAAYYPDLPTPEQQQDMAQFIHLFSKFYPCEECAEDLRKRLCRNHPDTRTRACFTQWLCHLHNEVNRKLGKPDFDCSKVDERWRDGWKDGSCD
T cell modulator – modulators of CD8 T cell-vesicle binding, primary screen, mouse 2C CD8+ T cells, flow cytometry | response (vesicle binding), % at 7 µM | 330,000 compounds, 0.068% hits | 2C CD8+ T cell-vesicle binding; active compounds read low;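 active = response, share of CD8 T cells binding vesicles, and their 90th percentile fluorescence all below set limits, cut at about 80% in these data, passing the limit was not always enough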;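 also: values below 100% mean blocked vesicle binding to the CD8+ T cells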
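Material: 2C TCR transgenic mouse naive CD8+ T cells, MACS-purified. Also added: QL9-charged Drosophila Ld/ICAM-1/B7-1 vesicles. Timing: binding 1.5 h at 37 °C. Measured by: high-throughput flow cytometry with anti-B7-1 and anti-CD8 staining. Read-out: percent CD8+ FL2 mean versus row control. Controls: Unloaded micro-vesicles (low), QL9 vesicles with 0.7% DMSO (high).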
Glyco luc inh – increase of ERlucT glycosylation luciferase signal, primary screen, N-linked glycosylation inhibitor project, D54 ERlucT cells, luminescence, set 2; D54 ERlucT glycosylation luciferase reporter, 24 h; percent of 100 nM tunicamycin response; reporter increase, % at 12.5 µM; 360,000 compounds, 0.23% hits; AID 588692, 2011;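 active = mean luciferase reporter signal, scaled so untreated is 0 and the glycosylation-blocking control 100, at or above a set limit in every replicate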;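 also: luciferase carries N-glycosylation sites so blocking glycosylation raises the light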
Large screens that a line does not name were inactive.

COc1cccc(/C=C2/Oc3ccccc3N(CC(=O)NCC3CCCO3)C2=O)c1 (configuration not stated)	none
Cc1ccc(C(=O)Nn2cnnc2)cc1Cl	ALR H2O2 inh 80.8
CCCc1cc(=O)[nH]c(SCC(=O)c2cc(C)n(C3CC3)c2C)n1	none
NNC(=O)c1ccc(COCC(F)(F)F)cc1	none
COc1cccc(C2C3=C(CCCC3=O)Nc3[nH]n(-c4ccccc4)c(=O)c32)c1 (configuration not stated)	ALR H2O2 inh 78
COc1cc2[nH]c(=O)n3nc(-c4ccccc4)nc3c2cc1OC	none

High-throughput results (PubChem BioAssay)
